From ChEMBL document CHEMBL3352165 (Eur J Med Chem, 2014) come the findings set out here.

Series [1] can be described thus: Cytotoxicity against human SKBR3 cells assessed as inhibition of cell growth after 72 hrs by sulforhodamine B assay. It is filed as functional, cell-based. To be noted: SK-BR-3, 72 h. The method in brief:
(§1)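 Cells grown in RPMI-1640 with 5% FBS and plated at 5.0×10^4/ml. Next day exposed to 0.5–5000 ng/ml for 3 days. Survival read by sulforhodamine B staining. IC50 taken from growth curves; mean of at least three determinations.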
In general terms: In SRB staining, fixed cells bind dye roughly in proportion to their protein.

The next series has as its system MCF7. The experiment in a line: Cytotoxicity against human MCF7 cells assessed as inhibition of cell growth after 72 hrs by sulforhodamine B assay. It is filed as functional, cell-based. Conditions: MCF7, 72 h. The method in brief: as §1
The target of series [2] is Platelet-derived growth factor receptor beta (Homo sapiens, UniProt P09619). The experiment in a line: Inhibition of PDGFRbeta (unknown origin) by ELISA method. The method in brief: (§2)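 Phosphotyrosine ELISA with purified kinase (20 ng) and 5 µM ATP in buffer (50 mM HEPES pH 7.4, 20 mM MgCl2, 0.1 mM MnCl2, 0.2 mM Na3VO4, 1 mM DTT), 1 h at 37 °C, DMSO ≤1%. Detection by PY99 antibody, then HRP anti-mouse IgG with o-phenylenediamine, A490. IC50 by Logit from at least three independent tests.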

The next series concerns NCI-H460. The experiment in a line: cells. To be noted: Homo sapiens, NCI-H460, 72 h.
A further series has as its system A-431. The experiment in a line: Cytotoxicity against human A431 cells assessed as inhibition of cell growth after 72 hrs by sulforhodamine B assay. It counts as functional, cell-based. To be noted: A-431, 72 h. The method in brief: as §1
The nature of series [3]: cells. Conditions: Homo sapiens, Calu-3, 72 h.
In a further series the test system is MDA-MB-453. The experiment in a line: cells. Conditions: Homo sapiens, MDA-MB-453, 72 h.
In series [4] the target is Vascular endothelial growth factor receptor 2 (Homo sapiens, UniProt P35968). Put plainly: Inhibition of KDR (unknown origin) by ELISA method. The method in brief: as §2
A further series deals with MDA-MB-231. Put plainly: cells. To be noted: Homo sapiens, MDA-MB-231, 72 h.
The target in series [5] is Receptor tyrosine-protein kinase erbB-2 (Homo sapiens, UniProt P04626). Put plainly: Inhibition of HER2 (unknown origin) assessed as reduction in autophosphorylation by ELISA method. The method in brief:
as §2
(In general: In an ELISA, binding on a coated surface is turned into a signal by an enzyme label.)

Series [6] can be described thus: Tmax in Beagle dog at 240 mg/kg, po administered as single dose measured after 0.25 to 24 hrs post dose by LC/MS/MS method. It is filed as ADME, organism-based, Canis lupus familiaris. More on the design: dose 240 mg/kg, route oral. Conditions: in vivo. The method in brief: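 Beagle dogs (n = 6), single oral gavage dose of 240 mg/kg. Plasma levels measured by validated LC/MS/MS. Tmax read directly from the concentration-time data.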

A short description of series [7]: cells. Conditions: Homo sapiens, SK-OV-3, 72 h.
A short description of series [8]: AUC (0 to 24 hrs) in Beagle dog at 240 mg/kg, po administered as single dose measured after 0.25 to 24 hrs post dose by LC/MS/MS method. It counts as ADME, organism-based, Canis lupus familiaris. On the set-up: time < 24 hr, dose 240 mg/kg, route oral. To be noted: plasma. The method in brief: (§3)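 Single oral gavage of 240 mg/kg to beagle dogs (n = 6). Blood sampled at 0.25–24 h, kept on ice, centrifuged within 1 h (1000 × g, 4 °C, 15 min), plasma stored at −20 °C. Drug quantified by validated LC/MS/MS. AUC0–24 from non-compartmental analysis; Cmax and MRT taken directly from concentration–time data.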

The subject of the next series is BT-474. The experiment in a line: Cytotoxicity against human BT474 cells assessed as inhibition of cell growth after 72 hrs by sulforhodamine B assay. It is filed as functional, cell-based. To be noted: BT-474, 72 h. The method in brief:
as §1

Series [9] can be described thus: Cmax in Beagle dog at 240 mg/kg, po administered as single dose measured after 0.25 to 24 hrs post dose by LC/MS/MS method. It counts as ADME, organism-based, Canis lupus familiaris. On the set-up: dose 240 mg/kg, route oral. To be noted: in vivo. The method in brief: as §3
The next series relates to MRC5. Put plainly: cells. Conditions: Homo sapiens, MRC5, 72 h.
The nature of series [10]: Mean residence time in Beagle dog at 240 mg/kg, po administered as single dose measured after 0.25 to 24 hrs post dose by LC/MS/MS method. It counts as ADME, organism-based, Canis lupus familiaris. On the set-up: dose 240 mg/kg, route oral. To be noted: in vivo. The method in brief: as §3
For series [11], the target named is Epidermal growth factor receptor (Homo sapiens, UniProt P00533). Put plainly: Inhibition of HER1 (unknown origin) assessed as reduction in autophosphorylation by ELISA method.
The target of series [12] is Mast/stem cell growth factor receptor Kit (Homo sapiens, UniProt P10721). The experiment in a line: Inhibition of c-KIT (unknown origin) by ELISA method. The method in brief: as §2
Chain of Mast/stem cell growth factor receptor Kit (P10721 whole entry): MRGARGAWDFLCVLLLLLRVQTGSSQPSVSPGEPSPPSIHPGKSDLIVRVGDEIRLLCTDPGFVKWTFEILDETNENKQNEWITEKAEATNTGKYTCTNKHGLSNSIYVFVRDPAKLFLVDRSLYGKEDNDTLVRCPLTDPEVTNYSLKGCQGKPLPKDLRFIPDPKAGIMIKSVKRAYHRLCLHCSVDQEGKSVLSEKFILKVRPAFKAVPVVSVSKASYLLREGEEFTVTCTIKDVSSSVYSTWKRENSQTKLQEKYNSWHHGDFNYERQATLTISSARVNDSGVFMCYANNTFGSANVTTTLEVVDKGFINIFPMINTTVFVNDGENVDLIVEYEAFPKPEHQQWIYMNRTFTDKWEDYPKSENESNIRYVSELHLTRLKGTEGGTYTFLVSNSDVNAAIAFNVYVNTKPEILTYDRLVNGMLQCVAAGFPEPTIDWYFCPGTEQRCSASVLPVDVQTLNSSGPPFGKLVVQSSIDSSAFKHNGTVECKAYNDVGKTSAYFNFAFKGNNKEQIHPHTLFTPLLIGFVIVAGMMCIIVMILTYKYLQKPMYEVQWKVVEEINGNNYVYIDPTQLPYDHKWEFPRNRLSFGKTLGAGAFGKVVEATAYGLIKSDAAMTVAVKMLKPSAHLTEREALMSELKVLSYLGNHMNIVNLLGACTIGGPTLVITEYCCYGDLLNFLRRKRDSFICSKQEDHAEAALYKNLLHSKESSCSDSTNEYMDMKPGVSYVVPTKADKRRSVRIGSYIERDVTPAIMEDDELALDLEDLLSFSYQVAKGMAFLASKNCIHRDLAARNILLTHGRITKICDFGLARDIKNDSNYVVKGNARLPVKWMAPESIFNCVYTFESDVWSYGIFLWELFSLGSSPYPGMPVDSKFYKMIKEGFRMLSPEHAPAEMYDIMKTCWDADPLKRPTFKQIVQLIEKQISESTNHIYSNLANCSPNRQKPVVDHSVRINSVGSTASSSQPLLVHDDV

Chain of Epidermal growth factor receptor (P00533 whole entry): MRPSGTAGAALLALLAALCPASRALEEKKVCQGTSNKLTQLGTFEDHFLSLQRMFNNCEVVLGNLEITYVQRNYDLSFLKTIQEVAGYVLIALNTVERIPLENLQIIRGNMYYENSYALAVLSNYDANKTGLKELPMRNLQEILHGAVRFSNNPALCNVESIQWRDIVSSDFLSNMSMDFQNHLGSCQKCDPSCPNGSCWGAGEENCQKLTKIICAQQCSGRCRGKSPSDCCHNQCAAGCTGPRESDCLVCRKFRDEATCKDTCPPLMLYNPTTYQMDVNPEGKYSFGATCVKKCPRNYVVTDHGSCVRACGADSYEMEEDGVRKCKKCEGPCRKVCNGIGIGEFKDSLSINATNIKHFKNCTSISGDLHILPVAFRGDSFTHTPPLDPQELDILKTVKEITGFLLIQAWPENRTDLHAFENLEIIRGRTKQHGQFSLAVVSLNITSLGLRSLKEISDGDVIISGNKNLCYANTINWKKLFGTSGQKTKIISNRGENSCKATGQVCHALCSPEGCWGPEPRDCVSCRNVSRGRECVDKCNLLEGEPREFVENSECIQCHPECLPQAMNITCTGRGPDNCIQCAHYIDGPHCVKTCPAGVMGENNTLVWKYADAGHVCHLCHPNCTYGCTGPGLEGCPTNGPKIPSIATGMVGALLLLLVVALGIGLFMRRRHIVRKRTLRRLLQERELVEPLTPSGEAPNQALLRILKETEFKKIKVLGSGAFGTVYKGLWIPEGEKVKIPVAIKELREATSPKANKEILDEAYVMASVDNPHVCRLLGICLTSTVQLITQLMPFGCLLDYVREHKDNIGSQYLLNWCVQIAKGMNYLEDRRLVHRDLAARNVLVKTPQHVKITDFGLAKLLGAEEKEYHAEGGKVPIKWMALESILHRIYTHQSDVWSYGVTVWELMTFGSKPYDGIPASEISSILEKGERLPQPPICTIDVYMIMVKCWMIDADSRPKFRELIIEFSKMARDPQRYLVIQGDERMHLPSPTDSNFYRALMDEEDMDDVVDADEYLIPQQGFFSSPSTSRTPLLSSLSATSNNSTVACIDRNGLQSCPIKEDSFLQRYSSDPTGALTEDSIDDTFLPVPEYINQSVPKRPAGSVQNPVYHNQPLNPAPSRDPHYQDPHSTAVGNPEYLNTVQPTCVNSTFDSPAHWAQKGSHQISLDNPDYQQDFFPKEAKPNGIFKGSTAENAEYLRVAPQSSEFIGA
Chain of Platelet-derived growth factor receptor beta (P09619 whole entry): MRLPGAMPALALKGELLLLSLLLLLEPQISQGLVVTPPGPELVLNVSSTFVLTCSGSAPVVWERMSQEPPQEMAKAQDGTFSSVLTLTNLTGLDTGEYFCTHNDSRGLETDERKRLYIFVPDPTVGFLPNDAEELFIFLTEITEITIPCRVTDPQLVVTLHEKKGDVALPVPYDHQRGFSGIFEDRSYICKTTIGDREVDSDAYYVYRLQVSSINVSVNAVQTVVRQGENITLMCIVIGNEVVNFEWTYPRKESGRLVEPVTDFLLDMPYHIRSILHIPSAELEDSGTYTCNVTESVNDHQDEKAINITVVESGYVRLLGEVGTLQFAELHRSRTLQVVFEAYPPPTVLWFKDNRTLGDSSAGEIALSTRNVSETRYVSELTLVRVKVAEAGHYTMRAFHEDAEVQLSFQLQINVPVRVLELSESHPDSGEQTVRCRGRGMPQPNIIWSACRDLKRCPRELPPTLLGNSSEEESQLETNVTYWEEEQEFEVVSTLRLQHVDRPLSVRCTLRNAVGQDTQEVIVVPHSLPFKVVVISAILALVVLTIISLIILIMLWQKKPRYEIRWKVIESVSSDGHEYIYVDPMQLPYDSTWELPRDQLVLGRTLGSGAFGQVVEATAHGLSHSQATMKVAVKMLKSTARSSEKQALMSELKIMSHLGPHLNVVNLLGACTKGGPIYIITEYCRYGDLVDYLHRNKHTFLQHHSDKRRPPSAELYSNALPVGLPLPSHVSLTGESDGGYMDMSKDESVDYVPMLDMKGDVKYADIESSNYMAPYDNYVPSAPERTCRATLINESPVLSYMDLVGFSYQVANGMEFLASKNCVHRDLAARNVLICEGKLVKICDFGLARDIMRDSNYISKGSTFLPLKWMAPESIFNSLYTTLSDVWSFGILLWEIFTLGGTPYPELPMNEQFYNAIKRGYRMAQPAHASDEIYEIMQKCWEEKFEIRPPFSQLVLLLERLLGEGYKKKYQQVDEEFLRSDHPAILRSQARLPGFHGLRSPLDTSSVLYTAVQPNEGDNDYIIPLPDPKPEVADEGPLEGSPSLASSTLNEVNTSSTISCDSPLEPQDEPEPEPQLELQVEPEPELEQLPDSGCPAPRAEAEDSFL
Chain of Receptor tyrosine-protein kinase erbB-2 (P04626 whole entry): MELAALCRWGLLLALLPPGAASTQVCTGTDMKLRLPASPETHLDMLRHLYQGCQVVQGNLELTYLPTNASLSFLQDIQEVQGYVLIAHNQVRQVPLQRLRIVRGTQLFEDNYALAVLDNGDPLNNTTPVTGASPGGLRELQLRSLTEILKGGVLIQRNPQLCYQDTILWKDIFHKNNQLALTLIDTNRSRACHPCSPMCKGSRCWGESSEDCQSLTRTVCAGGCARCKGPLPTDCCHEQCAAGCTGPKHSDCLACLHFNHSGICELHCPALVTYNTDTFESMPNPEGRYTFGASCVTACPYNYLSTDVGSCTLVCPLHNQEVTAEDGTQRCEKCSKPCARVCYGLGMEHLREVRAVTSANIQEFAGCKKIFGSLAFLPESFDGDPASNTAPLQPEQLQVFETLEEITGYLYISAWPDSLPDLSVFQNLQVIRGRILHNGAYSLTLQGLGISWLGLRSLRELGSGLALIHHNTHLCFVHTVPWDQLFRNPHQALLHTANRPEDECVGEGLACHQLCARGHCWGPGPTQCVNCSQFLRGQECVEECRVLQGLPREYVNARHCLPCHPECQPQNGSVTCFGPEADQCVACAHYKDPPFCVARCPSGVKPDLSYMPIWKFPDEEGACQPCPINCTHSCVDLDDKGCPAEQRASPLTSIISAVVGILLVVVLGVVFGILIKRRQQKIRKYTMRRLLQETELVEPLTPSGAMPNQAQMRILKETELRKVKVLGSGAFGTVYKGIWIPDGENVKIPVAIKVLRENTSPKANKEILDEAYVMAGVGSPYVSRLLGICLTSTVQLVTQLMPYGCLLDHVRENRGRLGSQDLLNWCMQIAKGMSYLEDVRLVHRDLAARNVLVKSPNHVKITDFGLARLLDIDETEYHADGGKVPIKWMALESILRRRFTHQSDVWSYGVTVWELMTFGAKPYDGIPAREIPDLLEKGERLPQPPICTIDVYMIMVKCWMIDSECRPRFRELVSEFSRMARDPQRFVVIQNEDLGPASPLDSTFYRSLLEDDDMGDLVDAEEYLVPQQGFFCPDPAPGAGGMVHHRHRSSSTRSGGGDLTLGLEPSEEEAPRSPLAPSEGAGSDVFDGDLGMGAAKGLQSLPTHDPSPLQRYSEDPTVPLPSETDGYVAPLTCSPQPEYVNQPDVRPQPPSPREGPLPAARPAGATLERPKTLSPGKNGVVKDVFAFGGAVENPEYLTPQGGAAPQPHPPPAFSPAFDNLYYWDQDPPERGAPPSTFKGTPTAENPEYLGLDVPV

In general, IC50 refers to the point on the concentration scale where inhibition reaches its midpoint. Usually Tmax stands for the time from dosing to the highest level. The term AUC(0-t) denotes the area under the concentration-time curve up to a stated or last time point. For orientation: Cmax means the highest concentration seen after dosing. In general, MRT refers to a mean duration of stay, worked out from the concentration-time curve. Regarding `CS(=O)(=O)C[C@@H](N)c1ccc(-c2ccc3ncnc(Nc4ccc(OCc5cccc(F)c5)c(Cl)c4)c3c2)o1`, the IC50 in series [1] is 21 nM; in the series on MCF7, 6.83 µM; in [2], greater than 200 µM; in the series on NCI-H460 it was greater than 100 µM; in the series on A-431, 663 nM; in the series “cells [3]” it was 220 nM. The IC50 with MDA-MB-453 is 240 nM; in series [4] it was greater than 200 µM; in the series with MDA-MB-231, greater than 100 µM; in series [5], 2.9 nM; in the series “cells [7]” it was 410 nM; in the series with BT-474 it was 69.2 nM. The IC50 is greater than 100 µM with MRC5, 10.8 nM in [11] and greater than 200 µM in [12]. Besides, the Tmax in series [6] is 5 h. The AUC(0-t) at 24 h in series [8] is 20300 ng·h/mL. Besides, the Cmax in series [9] was 2100 ng/mL. This compound registered an MRT in series [10] of 6.8 h.
